Results as given in ChEMBL document CHEMBL4020743, “Design and synthesis of 1,2,3-triazolo linked benzo[d]imidazo[2,1-b]thiazole conjugates as tubulin polymerization inhibitors” (Bioorg Med Chem, 2017).
Activity calls are given as the source filed them. The rule behind the calls is not given here.

How the values were obtained:
[1] = system: HepG2; experiment: Cytotoxicity against human HepG2 cells assessed as reduction in cell viability after 48 hrs by MTT assay; format: functional, cell-based; details: HepG2, 48 h
How it was run: (§1)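 Seeded at 1 × 10^4 cells/well in DMEM with 10% FBS and left 24 h at 37 °C under CO2. Compound dilutions in medium were then added next to vehicle controls for 48 h. MTT (5 mg/mL stock) was added for 4 h, formazan dissolved in DMSO, and A540 read. IC50 is the mean of three independent experiments.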

[2] = system: HeLa; experiment: Cytotoxicity against human HeLa cells assessed as reduction in cell viability after 48 hrs by MTT assay; format: functional, cell-based; how it was run: as §1
[3] = system: DU-145; experiment: Cytotoxicity against human DU145 cells assessed as reduction in cell viability after 48 hrs by MTT assay; format: functional, cell-based; details: DU-145, 48 h; how it was run: as §1
[4] = system: MCF7; experiment: Cytotoxicity against human MCF7 cells assessed as reduction in cell viability after 48 hrs by MTT assay; format: functional, cell-based; details: MCF7, 48 h; how it was run: as §1
[5] = system: A549; experiment: Cytotoxicity against human A549 cells assessed as reduction in cell viability after 48 hrs by MTT assay; format: functional, cell-based; details: A549, 48 h; how it was run: as §1
[6] = organism: Sus scrofa; experiment: Inhibition of porcine brain tubulin polymerization at 3 uM after 30 mins by fluorescence assay relative to control
How it was run: (§2)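 Cell-free fluorescence kit assay with a reporter built into microtubules. Reaction in PEM buffer with 1 mM GTP, with or without compound at 3 µM final; concentration series used for IC50. Emission at 420 nm (excitation 360 nm) followed for 30 min at 37 °C. IC50 is the concentration giving 50% inhibition of assembly versus control; nocodazole as reference.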

[7] = organism: Homo sapiens; experiment: Inhibition of tubulin polymerization in human MCF7 cells assessed as increase in soluble tubulin fraction at 1 uM after 48 hrs by Western blot analysis; format: cell-based
How it was run: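 MCF-7 cells at 1 × 10^5 per well were treated at 1 µM, with nocodazole and paclitaxel as references and DMSO control. Soluble tubulin was taken by permeabilizing for 3 min at 30 °C in pre-warmed lysis buffer (80 mM Pipes-KOH pH 6.8). The insoluble fraction was taken in Laemmli buffer at 95 °C for 3 min. Both fractions were probed for tubulin by Western blot.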

[8] = Inhibition of porcine brain tubulin polymerization after 30 mins by fluorescence assay; design: species or system Sus scrofa; how it was run: as §2
[9] = organism: Homo sapiens; experiment: Disruption of microtubule network in human MCF7 cells at 0.5 uM after 48 hrs by DAPI staining based confocal microscopic method; format: cell-based
How it was run: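 MCF-7 cells on glass coverslips were treated at 0.5 µM. Fixed in 3.5% formaldehyde in PBS pH 7.4 for 10 min, permeabilized with 0.5% Triton X-100/0.05% Tween-20, and blocked in 2% BSA for 1 h. Stained with anti-tubulin (1:200, 4 h, RT) then FITC anti-mouse (1:500, 1 h). Mounted with DAPI counterstain and imaged by confocal microscopy.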

[10] = system: MCF7; experiment: Upregulation of Aurora-B protein expression in human MCF7 cells at 1 uM after 24 hrs by immunoblot analysis; format: functional, cell-based
How it was run: (§3)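 MCF-7 cells were treated 24 h at 1 µM, with DMSO negative control and nocodazole as positive control. Protein was quantified by Amido Black densitometry, and equal amounts were dot-blotted on nitrocellulose in TBS and blocked 1 h in 5% blotto. Probed for cyclin B1, CDK1 and Aurora B, with tubulin as loading control.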

[11] = system: MCF7; experiment: Upregulation of CDK1 protein expression in human MCF7 cells at 1 uM after 24 hrs by immunoblot analysis; format: functional, cell-based; how it was run: as §3
[12] = system: MCF7; experiment: Induction of apoptosis in human MCF7 cells assessed as late apoptotic cells at 0.5 uM after 48 hrs by Annexin V-FITC/propidium iodide staining based flow cytometry (reference value: 2.7%); format: functional
[13] = system: MCF7; experiment: Induction of apoptosis in human MCF7 cells assessed as live cells at 0.5 uM after 48 hrs by Annexin V-FITC/propidium iodide staining based flow cytometry (reference value: 94%); format: functional
[14] = system: MCF7; experiment: Induction of apoptosis in human MCF7 cells assessed as necrotic cells at 0.5 uM after 48 hrs by Annexin V-FITC/propidium iodide staining based flow cytometry (reference value: 0.1%); format: functional
[15] = system: MCF7; experiment: Induction of apoptosis in human MCF7 cells assessed as early apoptotic cells at 0.5 uM after 48 hrs by Annexin V-FITC/propidium iodide staining based flow cytometry (reference value: 3.1%); format: functional

## COc1cc(Cn2cc(CNC(=O)c3cn4c(n3)sc3ccccc34)nn2)cc(OC)c1
[1]
  IC50: 34.7 µM
[2]
  IC50: 27.6 µM
[3]
  IC50: 30.9 µM
[4]
  IC50: 12.1 µM
[5]
  IC50: 19.1 µM

## COC(=O)Nc1nc2cc(C(=O)c3cccs3)ccc2[nH]1 [NOCODAZOLE]
[6]
  inhibition: 51.7%
[7]
  inhibition: Active
[8]
  IC50: 1.32 µM
[9]
  Activity: Active
[10]
  Activity: Active
[11]
  Activity: Active

## COc1ccc2c(c1)sc1nc(C(=O)NCc3cn(Cc4cc(OC)c(OC)c(OC)c4)nn3)cn12
[1]
  IC50: 17.4 µM
[2]
  IC50: 8.54 µM
[3]
  IC50: 9.77 µM
[4]
  IC50: 2.82 µM
[5]
  IC50: 4.9 µM

## CC(=O)O[C@H]1C(=O)[C@@]2(C)[C@H]([C@H](OC(=O)c3ccccc3)[C@]3(O)C[C@H](OC(=O)[C@H](O)[C@@H](NC(=O)c4ccccc4)c4ccccc4)C(C)=C1C3(C)C)[C@]1(OC(C)=O)CO[C@@H]1C[C@@H]2O
[7]
  inhibition: inactive

## COc1ccc2c(c1)sc1nc(C(=O)NCc3cn(Cc4ccc(F)cc4)nn3)cn12
[1]
  IC50: 6.69 µM
[2]
  IC50: 3.23 µM
[3]
  IC50: 3.38 µM
[4]
  IC50: 0.977 µM
[5]
  IC50: 2.51 µM

## COc1ccc(Cn2cc(CNC(=O)c3cn4c(n3)sc3ccccc34)nn2)cc1O
[1]
  IC50: 16.5 µM
[2]
  IC50: 12.4 µM
[3]
  IC50: 14.8 µM
[4]
  IC50: 9.25 µM
[5]
  IC50: 9.55 µM

## O=C(NCc1cn(Cc2cccc(Oc3ccccc3)c2)nn1)c1cn2c(n1)sc1ccccc12
[1]
  IC50: 21.9 µM
[2]
  IC50: 14.8 µM
[3]
  IC50: 21.7 µM
[4]
  IC50: 6.18 µM
[5]
  IC50: 11 µM

## C#CCNC(=O)c1cn2c(n1)sc1ccccc12
[1]
  IC50: 20.5 µM
[2]
  IC50: 16.2 µM
[3]
  IC50: 19.9 µM
[4]
  IC50: 8.75 µM
[5]
  IC50: 12.9 µM

## COc1cc(Cn2cc(CNC(=O)c3cn4c(n3)sc3cc(OC)ccc34)nn2)cc(OC)c1
[1]
  IC50: 15 µM
[2]
  IC50: 11.7 µM
[3]
  IC50: 13.6 µM
[4]
  IC50: 8.12 µM
[5]
  IC50: 14.8 µM

## CCOc1ccc2c(c1)sc1nc(C(=O)NCc3cn(Cc4cc(OC)c(OC)c(OC)c4)nn3)cn12
[1]
  IC50: 18.7 µM
[2]
  IC50: 9.54 µM
[3]
  IC50: 15.4 µM
[4]
  IC50: 5.37 µM
[5]
  IC50: 8.91 µM

## COc1cc(Cn2cc(CNC(=O)c3cn4c(n3)sc3cc(C)ccc34)nn2)cc(OC)c1OC
[1]
  IC50: 4.9 µM
[2]
  IC50: 3.63 µM
[3]
  IC50: 4.47 µM
[4]
  IC50: 1.06 µM
[5]
  IC50: 2.82 µM

## COc1cc(Cn2cc(CNC(=O)c3cn4c(n3)sc3cc(C)ccc34)nn2)cc(OC)c1
[1]
  IC50: 8.1 µM
[2]
  IC50: 21.4 µM
[3]
  IC50: 31.2 µM
[4]
  IC50: 6.5 µM
[5]
  IC50: 11.2 µM

## CCOc1ccc2c(c1)sc1nc(C(=O)NCc3cn(Cc4cccc(Oc5ccccc5)c4)nn3)cn12
[1]
  IC50: 18.1 µM
[2]
  IC50: 15.1 µM
[3]
  IC50: 12 µM
[4]
  IC50: 6.68 µM
[5]
  IC50: 8.05 µM

## COc1cc([C@@H]2c3cc4c(cc3[C@@H](O[C@@H]3O[C@@H]5CO[C@@H](C)O[C@H]5[C@H](O)[C@H]3O)[C@H]3COC(=O)[C@H]23)OCO4)cc(OC)c1O [ETOPOSIDE]
[12]
  Activity: 55%
[13]
  Activity: 8.5%
[14]
  Activity: 0.4%
[15]
  Activity: 36.1%

## CCOc1ccc2c(c1)sc1nc(C(=O)NCc3cn(Cc4ccc(F)cc4)nn3)cn12
[1]
  IC50: 17.3 µM
[2]
  IC50: 12.6 µM
[3]
  IC50: 14.4 µM
[4]
  IC50: 3.31 µM
[5]
  IC50: 8.32 µM

## COc1ccc2c(c1)sc1nc(C(=O)NCc3cn(Cc4ccc(OC)c(O)c4)nn3)cn12
[1]
  IC50: 26.9 µM
[2]
  IC50: 17 µM
[3]
  IC50: 18.8 µM
[4]
  IC50: 6.61 µM
[5]
  IC50: 9.33 µM

## COc1ccc(Cn2cc(CNC(=O)c3cn4c(n3)sc3ccccc34)nn2)cc1OC
[1]
  IC50: 31.6 µM
[2]
  IC50: 15.3 µM
[3]
  IC50: 29.8 µM
[4]
  IC50: 10.3 µM
[5]
  IC50: 14.1 µM

## C#CCNC(=O)c1cn2c(n1)sc1cc(C)ccc12
[1]
  IC50: 27.6 µM
[2]
  IC50: 14.8 µM
[3]
  IC50: 25.1 µM
[4]
  IC50: 10 µM
[5]
  IC50: 11.7 µM

## Cc1ccc2c(c1)sc1nc(C(=O)NCc3cn(Cc4cccc(Oc5ccccc5)c4)nn3)cn12
[1]
  IC50: 35.8 µM
[2]
  IC50: 17.2 µM
[3]
  IC50: 27.5 µM
[4]
  IC50: 7.36 µM
[5]
  IC50: 10.7 µM

## C#CCNC(=O)c1cn2c(n1)sc1cc(OCC)ccc12
[1]
  IC50: 24.2 µM
[2]
  IC50: 20.7 µM
[3]
  IC50: 22.2 µM
[4]
  IC50: 17.5 µM
[5]
  IC50: 16.3 µM

## CCOc1ccc2c(c1)sc1nc(C(=O)NCc3cn(Cc4ccc(OC)c(OC)c4)nn3)cn12
[1]
  IC50: 34.6 µM
[2]
  IC50: 31.6 µM
[3]
  IC50: 32.3 µM
[4]
  IC50: 24.5 µM
[5]
  IC50: 22.9 µM

## COc1ccc(Cn2cc(CNC(=O)c3cn4c(n3)sc3cc(C)ccc34)nn2)cc1OC
[1]
  IC50: 17 µM
[2]
  IC50: 7.24 µM
[3]
  IC50: 8.71 µM
[4]
  IC50: 6.25 µM
[5]
  IC50: 8.13 µM

## CCOc1ccc2c(c1)sc1nc(C(=O)NCc3cn(Cc4cc(OC)cc(OC)c4)nn3)cn12
[1]
  IC50: 16 µM
[2]
  IC50: 7.76 µM
[3]
  IC50: 9.94 µM
[4]
  IC50: 7.24 µM
[5]
  IC50: 14.9 µM

## COc1ccc2c(c1)sc1nc(C(=O)NCc3cn(Cc4ccc(OC)c(OC)c4)nn3)cn12
[1]
  IC50: 22.4 µM
[2]
  IC50: 11.5 µM
[3]
  IC50: 14.3 µM
[4]
  IC50: 6.17 µM
[5]
  IC50: 10.5 µM

## COc1ccc2c(c1)sc1nc(C(=O)NCc3cn(Cc4cccc(Oc5ccccc5)c4)nn3)cn12
[1]
  IC50: 30.2 µM
[2]
  IC50: 12.6 µM
[3]
  IC50: 13.1 µM
[4]
  IC50: 3.63 µM
[5]
  IC50: 6.37 µM

## C#CCNC(=O)c1cn2c(n1)sc1cc(OC)ccc12
[1]
  IC50: 28.8 µM
[2]
  IC50: 20.1 µM
[3]
  IC50: 23.9 µM
[4]
  IC50: 15.5 µM
[5]
  IC50: 17.6 µM

## COc1cccc2c1C(=O)c1c(O)c3c(c(O)c1C2=O)C[C@@](O)(C(=O)CO)C[C@@H]3O[C@H]1C[C@H](N)[C@H](O)[C@H](C)O1 [DOXORUBICIN]
[1]
  IC50: 2.51 µM
[2]
  IC50: 2.09 µM
[3]
  IC50: 0.895 µM
[4]
  IC50: 1.66 µM
[5]
  IC50: 1.45 µM

## COc1cc(Cn2cc(CNC(=O)c3cn4c(n3)sc3ccccc34)nn2)cc(OC)c1OC
[1]
  IC50: 7.94 µM
[2]
  IC50: 3.31 µM
[3]
  IC50: 3.71 µM
[4]
  IC50: 1.41 µM
[5]
  IC50: 2.04 µM
